Reference: ChEMBL document CHEMBL5104200, “Discovery and Biological Characterization of PRMT5:MEP50 Protein-Protein Interaction Inhibitors” (J Med Chem, 2022)
pIC50: −log10 of the molar value. Blank lines part the entries; values can stand above or below the molecule they belong to. Active and inactive are the calls of the source. No cut-off for these calls is given here.

How the values were obtained:
[1] = target: T1, PRMT5/MEP50 complex (Homo sapiens) (UniProt O14744+Q9BQA1); assay: Inhibition of PRMT5/MEP50 (unknown origin) protein-protein interaction expressed in COS-1 cells at 10 uM incubated for 18 hrs by BiFC screening analysis relative to control; format: cell-based
Method in brief: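 Transfected COS-1 cells (VN-PRMT5, VC-MEP50, NLS-CFP) treated at 10 µM or DMSO six hours after transfection; imaged 24 h after transfection. Per-cell YFP:CFP mean intensity ratio normalized to DMSO gives BiFC efficiency; inhibition = 100% minus efficiency. Single biological replicate screen.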

[2] = target: T1, PRMT5/MEP50 complex (Homo sapiens); assay: Inhibition of PRMT5 /MEP50 protein-protein interaction in human LNCaP cells assessed as increase in IVL gene expression at 500 nM after 72 hrs by RT-qPCR analysis
A549 = assay: Cytotoxicity against human A549 cells after 72 hrs by MTT assay; format: functional, cell-based; conditions: A549, 72 h
LNCaP [3] = assay: Upregulation of PTEN gene expression in human LNCaP cells at 500 nM after 72 hrs by RT-qPCR analysis; format: functional, cell-based
Method in brief: (§1)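 LNCaP seeded in 6 or 10 cm dishes, attached 24 h, treated 500 nM or DMSO for 72 h. RNA by Trizol, integrity checked on agarose gel. RT-qPCR in technical triplicate, CT normalized to GAPDH; three biological replicates, Student's t-test.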

[4] = target: T1, PRMT5/MEP50 complex (Homo sapiens); assay: Inhibition of PRMT5/MEP50 protein-protein interaction in human LNCaP cells assessed as reduction in TGF-beta signalling after 72 hrs
LNCaP [5] = assay: Upregulation of RB1 gene expression in human LNCaP cells at 500 nM after 72 hrs by RT-qPCR analysis; format: functional, cell-based; method in brief: as §1
[6] = target: T1, PRMT5/MEP50 complex (Homo sapiens); assay: Inhibition of PRMT5 /MEP50 protein-protein interaction in human LNCaP cells at 500 nM incubated for 24 hrs by co-immunoprecipitation method; format: cell-based
Method in brief: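 LNCaP treated 500 nM or DMSO for 24 h, lysed 1 h at 4 °C in Tris pH 7.4/NaCl/EDTA/Triton buffer with protease inhibitors. 1 mg/mL lysate immunoprecipitated overnight with anti-PRMT5, anti-MEP50 or rabbit IgG on protein A beads. Blots probed for PRMT5 and MEP50; signal normalized to 0.4% input.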

[7] = target: T1, PRMT5/MEP50 complex (Homo sapiens); assay: Inhibition of PRMT5 /MEP50 protein-protein interaction in human LNCaP cells assessed as reduction in H4R3me2 level after 72 hrs by densitometry method; format: cell-based; conditions: DDE = dose-dependent effect
Method in brief: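 LNCaP treated 72 h; lysed in RIPA with protease inhibitors, protein by Bradford, 20 µg loaded on 15% gel. Blotted with anti-H4R3 and anti-H4R3me2s, IRDye 800CW secondary, infrared imaging. H4R3me2s integrated intensity normalized to H4R3 versus DMSO; three biological replicates, t-test.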

[8] = target: T1, PRMT5/MEP50 complex (Homo sapiens); assay: Inhibition of PRMT5/MEP50 (unknown origin) protein-protein interaction expressed in COS-1 cells at 250 to 500 nM incubated for 18 hrs by BiFC screening analysis relative to control; format: cell-based; conditions: dose 250-500 nM
Method in brief: (§2)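 COS-1 seeded 50,000 cells/well, co-transfected with Myc-VN155-PRMT5, HA-VC-MEP50 and FLAG-NLS-CFP. After 24 h transfection, treated 18 h at 0.5 µM or 0.25 µM (separate screens), then imaged (YFP, CFP). Per-cell YFP:CFP ratio normalized to DMSO gives BiFC efficiency; % inhibition = 100% − efficiency. Single biological replicate screens.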

LNCaP [9] = assay: Induction of cell death in human LNCaP cells incubated for 72 hrs by MTT assay; format: functional, cell-based
Method in brief: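 LNCaP seeded 7,000 cells/well, attached 24 h, then given an 11-point dilution series plus DMSO control (constant 0.25% DMSO) for 72 h at 37 °C, 5% CO2. MTT at 0.5 mg/mL in complete RPMI for 4 h, then dissolved in DMSO and read at 570 nm. IC50 from regression curve; mean of three biological replicates.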

COS-1 = assay: Induction of cell death in African green monkey COS-1 cells at 10 uM; format: functional, cell-based; conditions: Chlorocebus aethiops
[10] = target: T1, PRMT5/MEP50 complex (Homo sapiens); assay: Inhibition of PRMT5/MEP50 (unknown origin) protein-protein interaction expressed in COS-1 cells at 0.25 uM incubated for 18 hrs by BiFC screening analysis relative to control; format: cell-based; method in brief: as §2
[11] = target: T1, PRMT5/MEP50 complex (Homo sapiens); assay: Inhibition of PRMT/MEP50 (unknown origin) protein-protein interaction expressed in COS-1 cells incubated for 18 hrs by BiFC screening analysis; format: cell-based; conditions: DDE = dose-dependent effect; method in brief: as §2

SMILES: Cn1cc(C(=O)NCC2CCN(C(=O)c3nc(-c4ccccc4)n4c3CCCCC4)CC2)cn1
inhibition [1]: 24%

SMILES: CCc1noc(C)c1COc1cccc(C(=O)NNC(=O)c2ccc3ccccc3n2)c1
inhibition [2]: Active
pIC50 (A549): 6.35
Activity (LNCaP [3]): Active
inhibition [4]: Active
Activity (LNCaP [5]): Active
inhibition [6]: 65.4%
inhibition [7]: Dde
inhibition [8]: Active
pIC50 (LNCaP [9]): 6.37
Activity (LNCaP [9]; DDE = dose-dependent effect): Dde

SMILES: Cc1noc(C)c1COc1cccc(C(=O)NNC(=O)c2ccc3ccccc3n2)c1
Activity (COS-1): Active
inhibition [10]: 41%
inhibition [11]: Dde
pIC50 (LNCaP [9]): 5.78

SMILES: CCCCC(=O)Nc1sc2c(c1C(=O)NC1CCS(=O)(=O)C1)CCC(C(C)(C)C)C2 (stereo not drawn)
inhibition [1]: 24%

Other lines, results leading:

inhibition [1]: 24%
SMILES: c1ccc(-n2cnc3ccccc32)cc1

inhibition [1]: 24%
SMILES: CCN(CC)c1ccc(/C=C2\S/C(=N/NC(=O)c3ccc(Cl)cc3Cl)NC2=O)cc1
